# Reference: ChEMBL document CHEMBL4680373, “Evaluation of 5-(Trifluoromethyl)-1,2,4-oxadiazole-Based Class IIa HDAC Inhibitors for Huntington's Disease” (ACS Med Chem Lett, 2021)
# Tests used:
# Histone deacetylase 4 [1] = biological target: T1, Histone deacetylase 4 (Homo sapiens, UniProt P56524); assay: Inhibition of HDAC4 (unknown origin) using Boc Lys(TFA) as substrate by fluorogenic assay
# How it was run: (§1)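 Biochemical HDAC isoform assay with the artificial fluorogenic substrate Boc-Lys-(TFA)-AMC, which is specific to class IIa enzymes and HDAC8. IC50 taken as the geometric mean of three experiments.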
# Histone deacetylase 4 [2] = biological target: T1, Histone deacetylase 4; assay: Inhibition of Class 2A HDAC4 in human Jurkat E6.1 cells using Boc-Lys-(TFA)-AMC as substrate by fluorogenic assay; assay type: cell-based
# How it was run: (§2)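 Whole-cell assay in Jurkat E6.1 cells with artificial fluorogenic substrates: Boc-Lys-(TFA)-AMC for class IIa/HDAC8 activity, which in this line is mostly HDAC4, and Boc-Lys-(Ac)-AMC for class I/IIb activity. IC50 given as the geometric mean of three experiments.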
# [3] = Inhibition of Class 1/2b HDAC in human Jurkat E6.1 cells using Boc-Lys-(Ac)-AMC as substrate by fluorogenic assay; assay type: cell-based; how it was run: as §2
# [4] = Intrinsic Clearance in mouse liver microsomes; assay type: ADME, Microsome; conditions: read-out: CLH
# [5] = Efflux ratio of permeability from basolateral to apical over apical to basolateral side in dog MDCK-MDR1 cells relative to wild type MDCK cells; assay type: ADME, cell-based, Canis lupus familiaris
# [6] = Selectivity index, ratio of IC50 for Class 1/2b HDAC in human Jurkat E6.1 cells using Boc-Lys-(Ac)-AMC as substrate to IC50 for Class 2A HDAC4 in human Jurkat E6.1 cells using Boc-Lys-(TFA)-AMC as substrate by fluorogenic assay
# How it was run: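 Human Jurkat E6.1 cells were assayed with two fluorogenic substrates. Boc-Lys-(TFA)-AMC reports class IIa activity, mostly HDAC4 in this line, and Boc-Lys-(Ac)-AMC reports class I/IIb activity. IC50s are geometric means of three experiments.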
# Histone deacetylase 1 = Histone deacetylase 1 (Homo sapiens, UniProt Q13547); assay: Inhibition of HDAC1 (unknown origin) using Ac-Arg-Gly-Lys(Ac) as substrate by fluorogenic assay
# Chain of Histone deacetylase 1 (Q13547 whole entry): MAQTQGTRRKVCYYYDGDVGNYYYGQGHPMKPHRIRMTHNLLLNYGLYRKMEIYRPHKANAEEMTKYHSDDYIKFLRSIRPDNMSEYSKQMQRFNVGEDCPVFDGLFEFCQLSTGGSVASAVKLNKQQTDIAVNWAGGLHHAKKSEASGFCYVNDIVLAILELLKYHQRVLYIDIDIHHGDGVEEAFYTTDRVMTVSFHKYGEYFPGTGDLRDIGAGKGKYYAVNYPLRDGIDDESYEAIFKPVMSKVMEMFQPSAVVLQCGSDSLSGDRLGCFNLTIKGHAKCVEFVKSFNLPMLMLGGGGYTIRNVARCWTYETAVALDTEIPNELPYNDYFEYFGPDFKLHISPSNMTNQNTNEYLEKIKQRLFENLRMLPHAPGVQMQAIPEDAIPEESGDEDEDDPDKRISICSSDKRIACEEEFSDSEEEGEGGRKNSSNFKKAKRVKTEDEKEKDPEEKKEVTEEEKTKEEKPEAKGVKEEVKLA
# Histone deacetylase 2 = Histone deacetylase 2 (Homo sapiens, UniProt Q92769); assay: Inhibition of HDAC2 (unknown origin) using Ac-Arg-Gly-Lys(Ac) as substrate by fluorogenic assay
# Chain of Histone deacetylase 2 (Q92769 whole entry): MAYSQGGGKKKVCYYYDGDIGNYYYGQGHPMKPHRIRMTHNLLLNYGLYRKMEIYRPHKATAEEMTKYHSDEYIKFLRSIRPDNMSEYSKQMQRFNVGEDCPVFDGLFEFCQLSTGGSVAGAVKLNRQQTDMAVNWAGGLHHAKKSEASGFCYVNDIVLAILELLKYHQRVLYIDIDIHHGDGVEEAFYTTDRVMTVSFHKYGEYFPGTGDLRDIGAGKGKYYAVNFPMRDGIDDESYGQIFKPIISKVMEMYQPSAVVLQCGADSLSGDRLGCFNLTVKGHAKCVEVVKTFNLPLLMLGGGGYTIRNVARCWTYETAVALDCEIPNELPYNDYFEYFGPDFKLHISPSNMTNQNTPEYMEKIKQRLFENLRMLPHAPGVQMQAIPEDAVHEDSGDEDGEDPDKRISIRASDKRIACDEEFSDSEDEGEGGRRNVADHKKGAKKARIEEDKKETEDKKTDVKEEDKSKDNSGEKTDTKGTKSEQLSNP
# Histone deacetylase 8 = biological target: T2, Histone deacetylase 8 (Homo sapiens, UniProt Q9BY41); assay: Inhibition of HDAC8 (unknown origin) using Boc-Lys(TFA) as substrate by fluorogenic assay; how it was run: as §1
# T2 sequence (Q9BY41 whole entry): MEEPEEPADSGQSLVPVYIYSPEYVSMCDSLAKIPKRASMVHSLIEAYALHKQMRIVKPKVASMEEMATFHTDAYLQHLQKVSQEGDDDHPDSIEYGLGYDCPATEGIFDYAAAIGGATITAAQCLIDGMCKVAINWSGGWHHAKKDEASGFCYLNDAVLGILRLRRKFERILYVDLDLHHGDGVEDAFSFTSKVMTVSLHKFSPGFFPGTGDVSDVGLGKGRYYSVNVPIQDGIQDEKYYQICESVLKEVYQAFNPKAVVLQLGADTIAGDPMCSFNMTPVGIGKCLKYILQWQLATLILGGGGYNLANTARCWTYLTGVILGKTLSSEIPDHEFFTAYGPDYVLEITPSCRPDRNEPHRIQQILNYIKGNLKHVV
# [7] = biological target: T3, Protein deacetylase HDAC6 (Homo sapiens, UniProt Q9UBN7); assay: Inhibition of HDAC6 (unknown origin) expressed in human HEK-Freestyle cells using Boc-Lys(Ac) as substrate by fluorogenic assay; assay type: cell-based
# T3 sequence (Q9UBN7 whole entry): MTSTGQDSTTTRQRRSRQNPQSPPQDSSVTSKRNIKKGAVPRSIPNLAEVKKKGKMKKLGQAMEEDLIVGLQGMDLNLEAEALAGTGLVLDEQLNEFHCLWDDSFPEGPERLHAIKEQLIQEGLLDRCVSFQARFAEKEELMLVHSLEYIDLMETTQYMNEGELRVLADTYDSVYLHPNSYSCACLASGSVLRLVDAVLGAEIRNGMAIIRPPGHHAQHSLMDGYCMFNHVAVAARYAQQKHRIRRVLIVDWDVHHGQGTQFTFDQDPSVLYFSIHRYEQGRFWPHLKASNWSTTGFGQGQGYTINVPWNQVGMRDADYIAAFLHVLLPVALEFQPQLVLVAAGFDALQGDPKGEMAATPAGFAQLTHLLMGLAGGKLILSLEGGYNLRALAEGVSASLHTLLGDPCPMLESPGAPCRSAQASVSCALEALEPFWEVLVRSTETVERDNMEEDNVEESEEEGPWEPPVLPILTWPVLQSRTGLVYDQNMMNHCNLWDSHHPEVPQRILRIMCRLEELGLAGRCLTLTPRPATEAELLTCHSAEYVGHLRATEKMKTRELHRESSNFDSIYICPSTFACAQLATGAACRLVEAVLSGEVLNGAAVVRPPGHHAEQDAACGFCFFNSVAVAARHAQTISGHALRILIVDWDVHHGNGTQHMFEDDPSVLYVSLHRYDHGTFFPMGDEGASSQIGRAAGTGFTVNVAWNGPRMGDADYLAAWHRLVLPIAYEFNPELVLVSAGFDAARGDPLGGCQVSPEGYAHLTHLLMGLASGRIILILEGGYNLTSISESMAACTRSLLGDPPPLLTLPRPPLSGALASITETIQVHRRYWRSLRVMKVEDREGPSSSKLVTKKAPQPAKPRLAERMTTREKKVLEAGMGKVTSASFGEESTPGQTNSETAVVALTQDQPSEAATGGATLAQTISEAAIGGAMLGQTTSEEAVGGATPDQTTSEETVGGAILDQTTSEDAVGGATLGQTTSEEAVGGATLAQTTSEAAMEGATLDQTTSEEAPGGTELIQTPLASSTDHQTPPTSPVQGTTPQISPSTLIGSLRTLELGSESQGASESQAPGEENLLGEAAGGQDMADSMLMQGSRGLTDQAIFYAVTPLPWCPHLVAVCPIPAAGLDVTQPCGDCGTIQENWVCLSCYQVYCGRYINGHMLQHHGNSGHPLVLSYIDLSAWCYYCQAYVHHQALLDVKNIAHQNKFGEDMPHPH
# How it was run: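 HDAC6 was supplied as lysate of HEK cells overexpressing the enzyme. Activity was read with the class I/IIb-specific fluorogenic substrate Boc-Lys-(Ac)-AMC. IC50 is the geometric mean of three experiments.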
# [8] = Apparent permeability of the compound in dog MDCK-MDR1 cells; assay type: ADME, cell-based, Canis lupus familiaris
# [9] = Kinetic solubility of the compound; assay type: physicochemical; conditions: read-out: Kinetic_solubility
# [10] = Chemical stability of the compound in DMSO-d6 measured for 9 days at room temperature by 1H-NMR spectroscopy; assay type: physicochemical; conditions: 216 h; time 9 day
# Histone deacetylase 5 = Histone deacetylase 5 (Homo sapiens, UniProt Q9UQL6); assay: Inhibition of HDAC5 (unknown origin) using Boc Lys(TFA) as substrate by fluorogenic assay; how it was run: as §1
# Chain of Histone deacetylase 5 (Q9UQL6 whole entry): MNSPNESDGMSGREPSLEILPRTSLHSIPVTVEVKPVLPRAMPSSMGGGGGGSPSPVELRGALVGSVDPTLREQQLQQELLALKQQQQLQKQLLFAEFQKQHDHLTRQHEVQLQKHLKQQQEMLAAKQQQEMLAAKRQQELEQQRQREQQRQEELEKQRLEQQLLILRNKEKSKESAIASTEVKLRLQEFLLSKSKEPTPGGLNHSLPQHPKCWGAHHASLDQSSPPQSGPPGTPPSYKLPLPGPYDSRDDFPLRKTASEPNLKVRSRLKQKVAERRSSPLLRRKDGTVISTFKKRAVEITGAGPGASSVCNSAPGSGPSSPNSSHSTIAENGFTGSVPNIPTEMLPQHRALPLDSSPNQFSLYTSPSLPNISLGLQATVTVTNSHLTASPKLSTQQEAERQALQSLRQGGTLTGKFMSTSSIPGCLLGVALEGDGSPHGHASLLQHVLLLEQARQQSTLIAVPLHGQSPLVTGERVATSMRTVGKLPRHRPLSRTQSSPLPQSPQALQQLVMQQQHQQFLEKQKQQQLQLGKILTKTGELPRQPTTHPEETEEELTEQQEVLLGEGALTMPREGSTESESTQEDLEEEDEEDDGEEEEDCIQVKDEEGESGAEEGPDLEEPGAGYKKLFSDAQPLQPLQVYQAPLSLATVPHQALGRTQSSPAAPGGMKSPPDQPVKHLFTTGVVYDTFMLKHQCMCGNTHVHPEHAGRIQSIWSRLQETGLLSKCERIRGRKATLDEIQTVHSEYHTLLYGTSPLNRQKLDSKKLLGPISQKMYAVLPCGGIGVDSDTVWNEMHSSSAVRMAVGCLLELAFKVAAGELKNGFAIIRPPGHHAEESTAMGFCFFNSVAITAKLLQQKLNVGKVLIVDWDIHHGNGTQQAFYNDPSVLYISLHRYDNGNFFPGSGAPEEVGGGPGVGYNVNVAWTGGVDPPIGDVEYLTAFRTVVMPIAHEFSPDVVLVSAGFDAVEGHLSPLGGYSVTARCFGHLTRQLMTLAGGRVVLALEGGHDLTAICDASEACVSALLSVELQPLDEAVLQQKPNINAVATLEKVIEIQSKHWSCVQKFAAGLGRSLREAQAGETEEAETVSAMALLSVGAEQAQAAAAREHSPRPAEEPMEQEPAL
# Histone deacetylase 9 = Histone deacetylase 9 (Homo sapiens, UniProt Q9UKV0); assay: Inhibition of HDAC9 (unknown origin) using Boc Lys(TFA) as substrate by fluorogenic assay; how it was run: as §1
# Chain of Histone deacetylase 9 (Q9UKV0 whole entry): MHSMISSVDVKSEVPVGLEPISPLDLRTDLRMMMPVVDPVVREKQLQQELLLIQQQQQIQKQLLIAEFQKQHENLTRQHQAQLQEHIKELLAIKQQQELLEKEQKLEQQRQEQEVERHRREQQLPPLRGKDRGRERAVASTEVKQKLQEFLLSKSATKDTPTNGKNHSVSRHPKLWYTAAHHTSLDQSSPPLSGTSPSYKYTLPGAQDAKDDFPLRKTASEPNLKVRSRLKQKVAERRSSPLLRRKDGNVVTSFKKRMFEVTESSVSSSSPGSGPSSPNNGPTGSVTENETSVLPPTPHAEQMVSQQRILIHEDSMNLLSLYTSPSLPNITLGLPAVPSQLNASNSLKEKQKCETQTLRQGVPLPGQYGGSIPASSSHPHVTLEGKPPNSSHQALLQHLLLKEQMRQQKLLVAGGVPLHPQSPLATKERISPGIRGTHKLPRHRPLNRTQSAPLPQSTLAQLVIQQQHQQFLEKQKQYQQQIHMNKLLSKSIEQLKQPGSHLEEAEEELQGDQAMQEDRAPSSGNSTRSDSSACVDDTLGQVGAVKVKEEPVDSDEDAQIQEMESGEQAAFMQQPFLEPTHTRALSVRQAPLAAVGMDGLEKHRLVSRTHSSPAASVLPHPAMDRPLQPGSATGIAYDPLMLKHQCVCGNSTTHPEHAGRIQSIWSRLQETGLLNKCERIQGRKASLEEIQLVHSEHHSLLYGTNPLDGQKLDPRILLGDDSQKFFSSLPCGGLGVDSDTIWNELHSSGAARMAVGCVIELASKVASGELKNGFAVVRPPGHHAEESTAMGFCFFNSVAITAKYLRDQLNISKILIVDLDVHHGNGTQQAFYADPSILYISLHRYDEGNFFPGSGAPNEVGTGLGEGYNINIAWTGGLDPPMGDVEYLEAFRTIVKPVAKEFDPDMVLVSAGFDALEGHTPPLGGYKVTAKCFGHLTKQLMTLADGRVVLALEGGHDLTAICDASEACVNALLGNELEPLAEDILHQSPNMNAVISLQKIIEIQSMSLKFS
# [11] = biological target: Histone deacetylase 3/Nuclear receptor corepressor 1 (HDAC3/NCoR1) (Homo sapiens); assay: Inhibition of HDAC3/NCOR1 (unknown origin) using Boc-Lys(Ac) as substrate by fluorogenic assay
# T1 sequence (P56524 whole entry, canonical isoform): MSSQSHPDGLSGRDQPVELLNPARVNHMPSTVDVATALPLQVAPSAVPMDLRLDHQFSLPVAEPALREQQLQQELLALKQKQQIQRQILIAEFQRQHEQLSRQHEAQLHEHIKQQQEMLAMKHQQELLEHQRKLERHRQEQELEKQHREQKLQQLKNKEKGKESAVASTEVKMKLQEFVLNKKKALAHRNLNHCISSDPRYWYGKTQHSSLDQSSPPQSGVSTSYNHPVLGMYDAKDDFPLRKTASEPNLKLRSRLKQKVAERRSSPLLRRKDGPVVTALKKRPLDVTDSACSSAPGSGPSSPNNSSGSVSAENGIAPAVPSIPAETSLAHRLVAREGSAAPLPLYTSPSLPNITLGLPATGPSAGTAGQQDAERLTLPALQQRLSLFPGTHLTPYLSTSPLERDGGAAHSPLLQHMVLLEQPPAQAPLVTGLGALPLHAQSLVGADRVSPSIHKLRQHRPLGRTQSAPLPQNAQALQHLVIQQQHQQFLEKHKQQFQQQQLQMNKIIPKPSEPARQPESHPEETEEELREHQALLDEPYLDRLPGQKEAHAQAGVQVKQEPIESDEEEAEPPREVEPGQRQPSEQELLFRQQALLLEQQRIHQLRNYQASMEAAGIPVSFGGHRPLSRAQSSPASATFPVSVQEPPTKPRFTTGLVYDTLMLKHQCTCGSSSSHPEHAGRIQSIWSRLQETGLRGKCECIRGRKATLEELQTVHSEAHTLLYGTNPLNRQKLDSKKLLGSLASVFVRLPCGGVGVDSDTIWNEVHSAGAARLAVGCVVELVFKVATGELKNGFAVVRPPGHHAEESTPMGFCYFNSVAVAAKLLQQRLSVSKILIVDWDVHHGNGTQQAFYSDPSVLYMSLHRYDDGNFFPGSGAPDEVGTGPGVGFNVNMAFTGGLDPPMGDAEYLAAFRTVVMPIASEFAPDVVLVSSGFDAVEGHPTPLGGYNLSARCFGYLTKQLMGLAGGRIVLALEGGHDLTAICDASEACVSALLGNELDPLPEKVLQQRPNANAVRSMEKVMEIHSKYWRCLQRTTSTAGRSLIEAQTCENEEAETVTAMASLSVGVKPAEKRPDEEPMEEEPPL
Structure (SMILES),IC50 (Histone deacetylase 4 [1]) [nM],IC50 (Histone deacetylase 4 [2]) [nM],IC50 [3] [µM],CLint scaled [4] [mL/min/kg],Ratio [5],Ratio IC50 [6],solubility kinetic [9] [µM],further results
CCCN(CCC)C[C@@H](C)NC(=O)c1ccc(-c2nc(C(F)(F)F)no2)cc1,28000,> 50000,,,,,,
C[C@H](CN1CCC[C@@H](OC(F)F)C1)NC(=O)c1ccc(-c2noc(C(F)(F)F)n2)cc1,20,60,3.6,661,1.2,60,,
O=C(NC1(CN2CCCC2)CC1)c1ccc(-c2noc(C(F)(F)F)n2)cc1,40,180,6.4,,,36,,
C[C@H](CN1CCC(F)CC1)NC(=O)c1ccc(-c2noc(C(F)(F)F)n2)cc1,30,100,10.3,214,1.2,103,,
CCCN(CCC)C[C@@H](C)NC(=O)c1ccc(-c2noc(C(F)(F)F)n2)cc1,,,3,834,,,140,IC50 (Histone deacetylase 1): 6 µM; IC50 (Histone deacetylase 2): 9.3 µM; IC50 (Histone deacetylase 8): 2900 nM; IC50 [7]: 6.4 µM; Papp [8]: 54.1 ×10⁻⁶ cm/s; Stabilty [10]: Stable
CCCN(CCC)C[C@@H](C)NC(=O)c1ccc(-c2noc(C)n2)cc1,> 50000,> 50000,,,,,,
C[C@@H](CN1CCCC1)NC(=O)c1ccc(-c2noc(C(F)(F)F)n2)cc1,50,730,43,,,59,,
CCCN(CCC)C[C@@H](C)NC(=O)c1ccc(-c2noc(C(F)F)n2)cc1,890,19000,,,,,,
C[C@H](CN1CCC(F)(F)C1)NC(=O)c1ccc(-c2noc(C(F)(F)F)n2)cc1,230,1300,> 50,,,>38,52,
C[C@H](CN1CCC[C@H]1C)NC(=O)c1ccc(-c2noc(C(F)(F)F)n2)cc1,70,600,14,,,,178,
C[C@H](CN1CCCCCC1)NC(=O)c1ccc(-c2noc(C(F)(F)F)n2)cc1,10,30,1.7,128,1.2,57,,
C[C@H](CN1CCCCC1)NC(=O)c1ccc(-c2noc(C(F)(F)F)n2)cc1,,70,9,66,1.6,129,157,
CC(C)(CN1CCCC1)NC(=O)c1ccc(-c2noc(C(F)(F)F)n2)cc1,280,310,12,,,39,,
C[C@H](CN1CCCC1)NC(=O)c1ccc(-c2noc(C(F)(F)F)n2)cc1,10,70,10,65,2.2,143,178,
CCCN(CCC)C[C@@H](C)NC(=O)c1ccc(-c2ncon2)cc1,> 50000,> 50000,,,,,,
O=C(NCCN1CCCC1)c1ccc(-c2noc(C(F)(F)F)n2)cc1,30,250,3.7,76,,,169,IC50 (Histone deacetylase 5): 90 nM; IC50 (Histone deacetylase 9): 70 nM; IC50 (Histone deacetylase 1): 13 µM; IC50 (Histone deacetylase 2): 26 µM; IC50 (Histone deacetylase 8): 2800 nM; IC50 [7]: 9.8 µM; Papp [8]: 60.4 ×10⁻⁶ cm/s; IC50 [11]: 5.1 µM
C[C@H](CN1CCCC(C)(C)C1)NC(=O)c1ccc(-c2noc(C(F)(F)F)n2)cc1,2,10,0.52,1290,1,52,150,
C[C@H](CN1CCC(F)(F)CC1)NC(=O)c1ccc(-c2noc(C(F)(F)F)n2)cc1,130,380,> 50,,,>132,25,
C[C@H](CN1CCC[C@H](OC(F)F)C1)NC(=O)c1ccc(-c2noc(C(F)(F)F)n2)cc1,3,10,1.5,757,1.1,150,51,
